# GPR7 antagonist = GPR7 receptor antagonists, primary screen, cell-based, fluorescence, single concentration; Neuropeptides B/W receptor type 1 (Homo sapiens), P48145; GPR7-expressing cells, fluorescence antagonist assay; inhibition, % at 4.4 µM; 290,000 compounds, 1.1% hits; AID 1861, 2009; in the data active means inhibition above about 16%, passing the limit was not always enough;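 further: cells stimulated with the agonist NPW; 0% = agonist with vehicle and 100% = vehicle without agonist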
# LANA-H2B inh = blockers of LANA interaction with H2A/H2B – biochemical, FP readout, HTS, primary screen. AID 2629, 2010. cell-free LANA-H2A/H2B peptide, fluorescence polarization. Protein LANA1 (Human herpesvirus 8 type P (isolate GK18)), Q9QR71. 320,000 compounds, 0.6% hits. inhibition, % (concentration not given with the values); in the data active means inhibition mostly above about 10%, no sharp cut-off; inactive means mostly below about 6.7%
# Target sequence (Q9QR71 whole entry, looked up): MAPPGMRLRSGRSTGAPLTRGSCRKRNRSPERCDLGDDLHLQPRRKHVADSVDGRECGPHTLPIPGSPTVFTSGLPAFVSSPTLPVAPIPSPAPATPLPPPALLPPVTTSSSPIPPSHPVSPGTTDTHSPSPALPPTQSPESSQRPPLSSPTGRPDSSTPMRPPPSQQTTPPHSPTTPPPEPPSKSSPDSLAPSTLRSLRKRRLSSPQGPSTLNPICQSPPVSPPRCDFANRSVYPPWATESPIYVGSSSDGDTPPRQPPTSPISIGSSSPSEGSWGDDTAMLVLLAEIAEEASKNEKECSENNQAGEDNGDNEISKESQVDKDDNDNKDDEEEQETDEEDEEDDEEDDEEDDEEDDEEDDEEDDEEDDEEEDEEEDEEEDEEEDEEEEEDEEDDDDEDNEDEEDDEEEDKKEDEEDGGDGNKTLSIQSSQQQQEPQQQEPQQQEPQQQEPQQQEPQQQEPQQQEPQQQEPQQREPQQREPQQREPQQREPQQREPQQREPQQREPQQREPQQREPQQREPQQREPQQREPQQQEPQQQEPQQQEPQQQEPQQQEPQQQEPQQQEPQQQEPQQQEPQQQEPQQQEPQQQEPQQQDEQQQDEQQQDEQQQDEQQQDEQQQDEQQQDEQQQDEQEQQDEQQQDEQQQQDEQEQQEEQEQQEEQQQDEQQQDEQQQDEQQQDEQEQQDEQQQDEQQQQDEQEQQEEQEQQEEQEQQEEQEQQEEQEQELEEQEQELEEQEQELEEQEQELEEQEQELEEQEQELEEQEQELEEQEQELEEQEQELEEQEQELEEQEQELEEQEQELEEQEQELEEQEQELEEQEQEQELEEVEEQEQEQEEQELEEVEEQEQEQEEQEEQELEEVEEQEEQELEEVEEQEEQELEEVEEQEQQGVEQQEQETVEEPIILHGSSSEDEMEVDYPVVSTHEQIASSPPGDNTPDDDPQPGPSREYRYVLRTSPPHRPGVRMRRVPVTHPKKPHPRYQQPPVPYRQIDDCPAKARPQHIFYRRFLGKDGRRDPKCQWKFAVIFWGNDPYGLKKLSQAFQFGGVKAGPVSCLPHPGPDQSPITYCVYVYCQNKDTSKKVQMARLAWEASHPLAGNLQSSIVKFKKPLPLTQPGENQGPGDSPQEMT
# TAAR1 ag = human TAAR1 agonists, primary screen, Fluo-8 calcium fluorescence, CHO RD-HGA16 cells; vehicle wells 0%, saturating PEA agonist 100%; 360,000 compounds, 0.99% hits; Trace amine-associated receptor 1 (Homo sapiens), Q96RJ0; activation, % at 3 µM;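 active means activation above the mean activation of all test compounds in the run plus 3 SD, cut at about 38% in these data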
#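 Assay system – CHO-derived RD-HGA16 cells with stable Gα16 and human TAAR1 · Compound dosing – one-point dosing at 3 µM (nominal) · Incubation – 17-24 h seeding, 75 min 37 °C dye, 30 min RT · Measured by – kinetic Fluo-8 calcium fluorescence · Control set – DMSO vehicle as 0%, PEA at EC100 as 100% · Repeats – single well for each compound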
# TAAR1 antagonist = human TAAR1 antagonists, primary screen, Fluo-8 calcium fluorescence, CHO RD-HGA16 cells; antagonist; 360,000 compounds, 1.5% hits; Trace amine-associated receptor 1 (Homo sapiens), Q96RJ0; inhibition, % at 3 µM; AID 624466, 2012;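 active means inhibition above a per-plate cutoff, the mean inhibition of test compounds on that plate plus 3 SD, cut at about 49% in these data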;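 further: 0% = DMSO plus EC80 beta-PEA response and 100% = DMSO alone without agonist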
#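 test system = CHO RD-HGA16 cells bearing hTAAR1 | replication = singlicate | controls = DMSO-only wells and EC80 β-PEA-stimulated wells | reagent = EC80 β-phenethylamine stimulus | read-out basis = percent inhibition of PEA-evoked calcium signal, max/basal emission ratio | schedule = seeding 17-24 h prior, 75-min 37 °C, 30-min RT dye loading | signal = kinetic Fluo-8 calcium fluorescence measurement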
# TRPML3 agonist = human TRPML3 channel agonists, primary screen, cell-based, HEK293 TRPML3-YFP, Fluo-8 calcium fluorescence, 3 µM; Mucolipin-3 (Homo sapiens), Q8TDD5; 100% = the carbachol control signal; activation, % at 3 µM; 220,000 compounds, 0.29% hits;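 active means activation above its plate's cutoff, the mean activation of the plate's test wells plus 3 SD, cut at about 12% in these data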;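 further: 0% = DMSO only wells and 100% = carbachol wells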
#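 Test system – HEK293 line with stable expression of human TRPML3-YFP channel · Control set – carbachol 87 µM final as high control (100%), DMSO as low control (0%) · Signal – Fluo-8 calcium dye fluorescence, ex 470-495, em 515-575 nm · Incubation – 1-h 37 °C dye load, 5-s basal, 120-s post-compound reads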
# TRPN1 ag = zebrafish TRPN1 channel agonists, primary screen, cell-based, HEK293, calcium fluorescence. transient receptor potential cation channel N1 (TRPN1/NompC), Danio rerio. AID 1424, 2008. HEK293 zebrafish TRPN1-YFP, Fluo-8 calcium fluorescence; 100% = response to 87 µM carbachol. activation, % at 3 µM. 220,000 compounds, 0.18% hits;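 active means activation above its plate's cutoff, the mean activation of test wells on that plate plus 3 SD, cut at about 19% in these data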;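 further: 0% = DMSO alone and 100% = 87 µM carbachol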
#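 Material: zebrafish TRPN1-YFP in HEK293 cells; Doses: single test compound dose, 3 µM nominal, 0.3% DMSO; Timing: dye loading 1 h at 37 °C, then 30 min room temperature; Technique: intracellular calcium fluorescence with Fluo-8; Benchmarks: high carbachol 87 µM, low DMSO alone.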
# Starred values were filed as active, the others as inactive; · = no result shown; + = active, no number; ! = not active in a repeat. Most compounds without a hit are left out; they make up all but 3.4% or so of the library.
SMILES,GPR7 antagonist,LANA-H2B inh,TAAR1 ag,TAAR1 antagonist,TRPML3 agonist,TRPN1 ag
CN(CC(=O)Nc1ccc(Cl)cc1)C1=NS(=O)(=O)c2ccccc21,·,27.5*,10.9,2.6,·,·
CC(=O)NNC(=S)NC(=O)c1ccc(C)cc1,-5.4,3.7,1.1,1.0,0.4,0.4
O=C1NN=C(c2ccccc2)C1Cc1ccccc1 (stereo not given),·,·,0.3,-0.3,·,·
Nc1nc2n(n1)C(c1cccc(Cl)c1)CC(c1ccc(F)cc1)N2 (stereo not given),18.6*,3.5,10.8,3.0,0.9,7.8
CC1(C)O[C@@H]2C[C@H]3[C@@H]4C[C@H](F)C5=CC(=O)C=C[C@]5(C)[C@@]4(F)[C@@H](O)C[C@]3(C)[C@]2(C(=O)CO)O1,-0.9,34.3*!,3.4,-23.8,1.6,3.0
C#CCNC(=O)C[C@H]1C[C@@]2(C(=O)OC)C(=C[C@H](COCc3ccccc3)O[C@@H]2C)N(Cc2ccc3c(c2)OCO3)C1=O,·,·,4.1,-20.9,·,·
CCN(C[C@H]1N[C@@](Cc2ccccc2)(C(=O)OC)[C@H]2C(=O)N(C)C(=O)[C@@H]12)S(=O)(=O)c1ccc(OC)cc1,·,+,11.5,14.7,·,·
COC(=O)N1C[C@H](OC(=O)c2ccc(-c3ccccc3)cc2)[C@H]2C[C@@H]1c1ccccc1O2,·,·,-0.1,-15.8,·,·
O=C1CC(c2c[nH]c3ccccc23)C(=O)N1 (stereo not given),-12.5,30.3*,4.3,6.1,0.8,2.0
O=C(O)c1cccc(CSc2nc(-c3ccc(Cl)cc3)cc(C(F)(F)F)n2)c1,-8.5,-0.1,5.4,53.7*,-0.2,-2.3
Cc1ccc(NC(=O)COC(=O)CCC(=O)c2cccs2)cc1C,-4.5,1.2,2.3,-6.2,0.2,1.3
Cc1cc(/C=N/NC(N)=S)c(C)n1-c1ccc(Cl)c(Cl)c1,-4.5,2.6,30.5,50.3*,-0.5,-0.5
COc1ccccc1-c1cc(C(=O)NCc2ccccc2)no1,17.4,-1.9,20.1,-5.6,-0.6,-0.4
O=C(NCCN1CCOCC1)C(Sc1ccccc1)c1ccccc1 (stereo not given),0.5,2.6,3.8,3.9,-0.3,0.2
CCCOC(=O)NC(CC)COC(=O)Nc1cc(C)ccc1C (stereo not given),-10.0,45.6*,1.8,6.5,-0.5,-1.1
CC1(Cc2ccccc2F)C(=O)Nc2c(Cl)ccc(Cl)c21 (stereo not given),·,·,7.2,13.6,·,·
O=C(CSc1n[nH]c(=O)n1Cc1ccccc1)Nc1ccc(F)c(F)c1F,-9.3,1.0,-1.0,0.5,·,·
O=C(Nc1cccnc1)c1cc(-c2cccs2)on1,7.4,91.8*,5.7,9.5,0.4,2.0
COCCn1c(C)cc(C(=O)COC(=O)c2ccc(Br)o2)c1C,19.1*,-0.4,3.3,-22.6,0.8,1.4
O=C1c2[nH]nc(-c3ccccc3)c2C(c2cccc(C(F)(F)F)c2)N1c1ccccc1 (stereo not given),·,·,-0.4,-60.5,·,·
Cc1ccc(F)c(S(=O)(=O)NC(=O)C2(C)CCN2C(=O)c2ccc(C3CCCCC3)cc2)c1 (stereo not given),·,·,-1.5,-16.7,·,·
CC(=O)c1cccc(NC(=O)N2C3CCC2CC(O)(c2cccnc2)C3)c1 (stereo not given),-3.3,-3.1,19.1,1.6,0.6,0.1
COc1ccc(NC(=O)Nc2nc(C(N)C3CCCCC3)cs2)cc1 (stereo not given),·,·,11.3,9.2,·,·
Cc1ccc(Cl)cc1N1CCN(C(=O)C2CCN(S(=O)(=O)c3c(C)nn(C)c3C)CC2)CC1,9.2,-1.7,36.4,76.8*,0.8,4.5
Cc1[nH]nc2c1C(c1ccc(Br)cc1)N(Cc1ccccc1)C2=O (stereo not given),·,·,3.2,-15.5,·,·
SMILES,GPR7 antagonist,LANA-H2B inh,TAAR1 ag,TAAR1 antagonist,TRPML3 agonist,TRPN1 ag
Cc1ccc2c(Cl)c(C(=O)NCCc3ccccc3)sc2c1,-3.0,-5.5,1.7,-29.1,0.3,-1.2
COc1ccc(-c2nc3ccccc3c(=O)n2CCCN2CCOCC2)cc1,-10.5,15.9*,1.2,6.9,0.4,0.3
CCc1ccc(C2C(C#N)=C(N)SC(N)=C2C#N)cc1,-6.9,-16.8,43.3*,31.7,0.9,1.8
O=C(NCc1ccco1)C1CCC(N2C(=O)c3ccccc3C2=O)CC1 (stereo not given),4.5,23.3*,1.7,3.3,0.8,1.4
Cc1oc2c(C)c3oc(=O)c(CCC(=O)NCCN4CCOCC4)c(C)c3cc2c1C,0.5,13.6*,1.6,5.6,·,·
COc1ccc(NC(=O)COC(=O)CCC(=O)c2cccs2)cc1OC,·,22.9*,11.0,10.6,·,·
CC12CCC(C/C1=N/OC(=O)c1cccc([N+](=O)[O-])c1)C2(C)C (stereo not given),-4.8,-2.8,39.7*,-9.3,1.6,0.7
CCN1CCN(C(=O)c2cc3c(s2)-c2ccccc2S(=O)(=O)C3)CC1,-7.3,-1.1,1.6,-8.6,1.1,0.8
CCCCN1C[C@H](COC(=O)CCC)Oc2cccc(F)c2S1(=O)=O,·,·,-0.1,10.2,·,·
Cc1ccc(Oc2ncccc2N)c2c1CCC2,18.6*,-4.2,0.2,-5.4,0.1,-0.2
CCOC(=O)C1=C(C(=O)OCC)C2N(Cc3ccc(C#N)cc3)c3ccccc3[C@@]23C[C@@H](C(=O)OC)N(S(=O)(=O)c2cccs2)C3=N1 (stereo not given in full),·,·,0.9,-13.5,·,·
Cc1ccc(C)c(OCCC(=O)NNC(=O)c2cc(C)oc2C)c1,·,3.2,6.8,2.5,·,·
COc1ccccc1C1C(C(=O)c2sc(C)nc2C)=C(O)C(=O)N1CCN1CCOCC1 (stereo not given),-8.2,16.7*,9.0,-3.9,0.2,2.8
COc1ccc(N/C(=C\C(=O)c2ccccc2)c2ccccc2)cc1OC,·,·,-0.8,2.7,·,·
COc1nc(N(C)C)nc(N(OC)S(=O)(=O)c2ccccc2Cl)n1,-4.2,-2.0,16.4,8.2,0.5,-0.7
CC(C)Oc1ccc(F)cc1-c1cc(C(=O)Nc2ccccc2)[nH]n1,·,·,4.0,50.1*,·,·
N#CC1=C(N)SC(N)=C(C#N)C1c1ccc(C(F)(F)F)cc1,3.4,-19.3,·,·,0.3,1.8
CCCCCCCn1c2c(c(=N)c3ccccc31)CCC2,52.7*,0.4,5.0,-1.2,0.2,-0.7
Cc1ccccc1S(=O)(=O)Cc1ccc(C(=O)N2CCN(c3cccc(C)c3C)CC2)o1,3.7,-2.3,25.7,73.2*,-0.8,-0.4
CC(C)(C)S(=O)N1Cc2cc(C(=O)O)nc(-c3cccc(-c4cc5ccccc5o4)c3)c2[C@H]1CCO (stereo not given in full),·,·,1.2,-7.6,·,·
